In ChEMBL document CHEMBL1782040, “Exceptionally fast uptake and metabolism of cyanidin 3-glucoside by rat kidneys and liver” (J Nat Prod, 2011):
Blank lines part the entries; values can stand above or below the molecule they belong to.

What was measured:
[1] = Drug uptake in Wistar rat urine assessed as peonidin 3-glucoside level by assuming plasma volume was 8.8 mL at 0.67 umol, iv after 15 mins by mass spectrometry analysis; assay type: ADME, organism-based; conditions: in vivo, 0.25 h
Summary of the method: (§1)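 Fasted, anaesthetized rats received the anthocyanin in saline as a 0.67 μmol iliac-vein bolus (76 μM in plasma). They were sacrificed at 15 s, 1, 5 or 15 min, and plasma, kidneys, liver, urine and bile were collected. Anthocyanins were methanol-extracted, SPE-cleaned and quantified by MS (tandem MS for trace metabolites), then corrected for recovery measured on spiked blood, homogenates and urine. Amounts assume 8.8 mL plasma, 2.4 g kidney and 7.0 g liver, with urine and bile volumes measured.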

Liver [2] = test: Drug uptake in Wistar rat liver assessed as peonidin 3-glucoside level at 0.67 umol, iv after 5 mins by mass spectrometry analysis; assay type: ADME, organism-based; conditions: in vivo, read-out: Drug uptake
Summary of the method: (§2)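 Fasting, anaesthetized rats received cyanidin 3-glucoside in saline into the iliac vein (0.67 μmol) and were killed at 15 s, 1, 5 or 15 min. Liver homogenates were methanol-extracted, cleaned up by SPE and quantified by LC-MS/MS.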

[3] = Drug excretion in Wistar rat urine assessed as peonidin 3-glucoside level at 0.67 umol, iv after 15 mins by mass spectrometry analysis; assay type: ADME, organism-based; conditions: in vivo, 0.25 h
Summary of the method: (§3)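 Cyanidin 3-glucoside in saline was injected into the iliac vein of fasting, anaesthetized rats (0.67 μmol; 76 μM in plasma). Urine and bile were collected to 15 min, and their volumes were measured. Anthocyanin levels were measured by LC-MS and corrected for recovery from spiked standards. Amounts are given per collected volume (n = 9 urine, n = 4 bile).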

[4] = Drug excretion in Wistar rat bile assessed as peonidin 3-glucoside level at 0.67 umol, iv after 15 mins by mass spectrometry analysis; assay type: ADME, organism-based; conditions: in vivo, 0.25 h; summary of the method: as §3
Kidney [5] = test: Drug uptake in Wistar rat kidney assessed as peonidin 3-glucoside level at 0.67 umol, iv after 1 min by mass spectrometry analysis; assay type: ADME, organism-based; conditions: in vivo, read-out: Drug uptake
Summary of the method: (§4)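 Cyanidin 3-glucoside in saline was given as one iliac-vein injection (0.67 μmol) to fasting, anaesthetized rats, which were killed at 15 s, 1, 5 or 15 min. Kidneys were homogenized, extracted in methanol, cleaned up by SPE and analysed by LC-MS/MS.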

Liver [6] = test: Drug uptake in Wistar rat liver assessed as peonidin 3-glucoside level at 0.67 umol, iv after 15 mins by mass spectrometry analysis; assay type: ADME, organism-based; conditions: in vivo, 0.25 h; summary of the method: as §2
Nucleic Acid [7] = test: Ratio of drug uptake in urine to kidney in Wistar rat assessed as peonidin 3-glucoside level at 0.67 umol, iv after 15 mins by mass spectrometry analysis; assay type: ADME, organism-based; conditions: in vivo, 0.25 h
[8] = Drug uptake in Wistar rat bile assessed as peonidin 3-glucoside level by assuming plasma volume was 8.8 mL at 0.67 umol, iv after 15 mins by mass spectrometry analysis; assay type: ADME, organism-based; conditions: in vivo, 0.25 h
[9] = Drug uptake in Wistar rat urine assessed as peonidin 3-glucoside level at 0.67 umol, iv after 15 mins by mass spectrometry analysis; assay type: ADME, organism-based; conditions: in vivo, 0.25 h, read-out: Drug uptake; summary of the method: as §1
Kidney [10] = test: Drug uptake in Wistar rat kidney assessed as peonidin 3-glucoside level by assuming kidney mass was 2.4 gram at 0.67 umol, iv after 15 mins by mass spectrometry analysis; assay type: ADME, organism-based; conditions: in vivo, 0.25 h; summary of the method: as §4
Liver [11] = test: Drug uptake in Wistar rat liver assessed as peonidin 3-glucoside level by assuming liver mass was 7 grams at 0.67 umol, iv after 15 mins by mass spectrometry analysis; assay type: ADME, organism-based; conditions: in vivo, 0.25 h; summary of the method: as §2
Liver [12] = test: Drug uptake in Wistar rat liver assessed as peonidin 3-glucoside level by assuming liver mass was 7 grams at 0.67 umol, iv after 5 mins by mass spectrometry analysis; assay type: ADME, organism-based; conditions: in vivo; summary of the method: as §2
Nucleic Acid [13] = test: Ratio of drug uptake in bile to liver in Wistar rat assessed as peonidin 3-glucoside level at 0.67 umol, iv after 15 mins by mass spectrometry analysis; assay type: ADME, organism-based; conditions: in vivo, 0.25 h
Kidney [14] = test: Drug uptake in Wistar rat kidney assessed as peonidin 3-glucoside level at 0.67 umol, iv after 15 mins by mass spectrometry analysis; assay type: ADME, organism-based; conditions: in vivo, 0.25 h, read-out: Drug uptake; summary of the method: as §4
Kidney [15] = test: Drug uptake in Wistar rat kidney assessed as peonidin 3-glucoside level by assuming kidney mass was 2.4 gram at 0.67 umol, iv after 0.25 mins by mass spectrometry analysis; assay type: ADME, organism-based; conditions: in vivo, 15 s; summary of the method: as §4
[16] = Drug uptake in Wistar rat bile assessed as peonidin 3-glucoside level at 0.67 umol, iv after 15 mins by mass spectrometry analysis; assay type: ADME, organism-based; conditions: in vivo, 0.25 h, read-out: Drug uptake; summary of the method: as §3
Plasma [17] = test: Drug uptake in Wistar rat plasma assessed as peonidin 3-glucoside level at 0.67 umol, iv after 0.25 mins by mass spectrometry analysis; assay type: ADME, organism-based; conditions: in vivo, 15 s; summary of the method: as §1
Kidney [18] = test: Drug uptake in Wistar rat kidney assessed as peonidin 3-glucoside level by assuming kidney mass was 2.4 gram at 0.67 umol, iv after 5 mins by mass spectrometry analysis; assay type: ADME, organism-based; conditions: in vivo; summary of the method: as §4
Plasma [19] = test: Drug uptake in Wistar rat plasma assessed as peonidin 3-glucoside level at 0.67 umol, iv after 15 mins by mass spectrometry analysis; assay type: ADME, organism-based; conditions: in vivo, 0.25 h; summary of the method: as §1
Liver [20] = test: Drug uptake in Wistar rat liver assessed as peonidin 3-glucoside level at 0.67 umol, iv after 0.25 mins by mass spectrometry analysis; assay type: ADME, organism-based; conditions: in vivo, 15 s; summary of the method: as §2
Kidney [21] = test: Drug uptake in Wistar rat kidney assessed as peonidin 3-glucoside level at 0.67 umol, iv after 5 mins by mass spectrometry analysis; assay type: ADME, organism-based; conditions: in vivo, read-out: Drug uptake; summary of the method: as §4
Kidney [22] = test: Drug uptake in Wistar rat kidney assessed as peonidin 3-glucoside level at 0.67 umol, iv after 0.25 mins by mass spectrometry analysis; assay type: ADME, organism-based; conditions: in vivo, 15 s, read-out: Drug uptake; summary of the method: as §4
Liver [23] = test: Drug uptake in Wistar rat liver assessed as peonidin 3-glucoside level at 0.67 umol, iv after 1 min by mass spectrometry analysis; assay type: ADME, organism-based; conditions: in vivo; summary of the method: as §2
Liver [24] = test: Drug uptake in Wistar rat liver assessed as peonidin 3-glucoside level by assuming liver mass was 7 grams at 0.67 umol, iv after 0.25 mins by mass spectrometry analysis; assay type: ADME, organism-based; conditions: in vivo, 15 s; summary of the method: as §2
Kidney [25] = test: Drug uptake in Wistar rat kidney assessed as peonidin 3-glucoside level by assuming kidney mass was 2.4 gram at 0.67 umol, iv after 1 min by mass spectrometry analysis; assay type: ADME, organism-based; conditions: in vivo; summary of the method: as §4
Plasma [26] = test: Drug uptake in Wistar rat plasma assessed as peonidin 3-glucoside level at 0.67 umol, iv after 1 min by mass spectrometry analysis; assay type: ADME, organism-based; conditions: in vivo; summary of the method: as §1
Liver [27] = test: Drug uptake in Wistar rat liver assessed as peonidin 3-glucoside level by assuming liver mass was 7 grams at 0.67 umol, iv after 1 min by mass spectrometry analysis; assay type: ADME, organism-based; conditions: in vivo; summary of the method: as §2
Kidney [28] = test: Drug uptake in Wistar rat kidney assessed as malvidin 3-glucoside level by assuming kidney mass was 2.4 gram at 0.67 umol, iv after 15 mins by tandem mass spectrometry; assay type: ADME, organism-based; conditions: in vivo, 0.25 h
Liver [29] = test: Drug uptake in Wistar rat liver assessed as malvidin 3-glucoside level at 0.67 umol, iv after 1 min by tandem mass spectrometry; assay type: ADME, organism-based; conditions: in vivo, read-out: Drug uptake; summary of the method: as §2
[30] = Drug uptake in Wistar rat urine assessed as malvidin 3-glucoside level at 0.67 umol, iv after 15 mins by tandem mass spectrometry; assay type: ADME, organism-based; conditions: in vivo, 0.25 h, read-out: Drug uptake; summary of the method: as §1
[31] = Drug uptake in Wistar rat urine assessed as malvidin 3-glucoside level by assuming plasma volume was 8.8 mL at 0.67 umol, iv after 15 mins by tandem mass spectrometry; assay type: ADME, organism-based; conditions: in vivo, 0.25 h; summary of the method: as §1
[32] = Drug excretion in Wistar rat urine assessed as malvidin 3-glucoside level at 0.67 umol, iv after 15 mins by mass spectrometry analysis; assay type: ADME, organism-based; conditions: in vivo, 0.25 h; summary of the method: as §3
[33] = Ratio of drug uptake in urine to kidney in Wistar rat assessed as malvidin 3-glucoside level at 0.67 umol, iv after 15 mins by mass spectrometry analysis; conditions: in vivo, 0.25 h
Kidney [34] = test: Drug uptake in Wistar rat kidney assessed as malvidin 3-glucoside level at 0.67 umol, iv after 5 mins by tandem mass spectrometry; assay type: ADME, organism-based; conditions: in vivo, read-out: Drug uptake; summary of the method: as §4
Liver [35] = test: Drug uptake in Wistar rat liver assessed as malvidin 3-glucoside level by assuming liver mass was 7 grams at 0.67 umol, iv after 1 min by tandem mass spectrometry; assay type: ADME, organism-based; conditions: in vivo
Plasma [36] = test: Drug uptake in Wistar rat plasma assessed as malvidin 3-glucoside level at 0.67 umol, iv after 5 mins by tandem mass spectrometry; assay type: ADME, organism-based; conditions: in vivo; summary of the method: as §1
Plasma [37] = test: Drug uptake in Wistar rat plasma assessed as malvidin 3-glucoside level at 0.67 umol, iv after 1 min by tandem mass spectrometry; assay type: ADME, organism-based; conditions: in vivo; summary of the method: as §1
Plasma [38] = test: Drug uptake in Wistar rat plasma assessed as malvidin 3-glucoside level at 0.67 umol, iv after 15 mins by tandem mass spectrometry; assay type: ADME, organism-based; conditions: in vivo, 0.25 h; summary of the method: as §1
Kidney [39] = test: Drug uptake in Wistar rat kidney assessed as malvidin 3-glucoside level at 0.67 umol, iv after 15 mins by tandem mass spectrometry; assay type: ADME, organism-based; conditions: in vivo, 0.25 h, read-out: Drug uptake; summary of the method: as §4
Kidney [40] = test: Drug uptake in Wistar rat kidney assessed as malvidin 3-glucoside level by assuming kidney mass was 2.4 gram at 0.67 umol, iv after 5 mins by tandem mass spectrometry; assay type: ADME, organism-based; conditions: in vivo

Drug uptake [1]: 98.7 nmol | concentration (Liver [2]): 4900 nM | Activity [3]: 14.7% | Activity [4]: 8.8% | concentration (Kidney [5]): 41500 nM | Drug uptake (Liver [6]): 4.6 µM | Ratio (Nucleic Acid [7]): 34.5 | Drug uptake [8]: 58.5 nmol | concentration [9]: 707000 nM | Drug uptake (Kidney [10]): 49.2 nmol | Drug uptake (Liver [11]): 31.9 nmol | Drug uptake (Liver [12]): 34.5 nmol | Ratio (Nucleic Acid [13]): 86.5 | concentration (Kidney [14]): 20500 nM | Drug uptake (Kidney [15]): 46 nmol | concentration [16]: 398000 nM | concentration (Plasma [17]): 1200 nM | Drug uptake (Kidney [18]): 38.8 nmol | concentration (Plasma [19]): 600 nM | Drug uptake (Liver [20]): 5.9 µM | concentration (Kidney [21]): 16100 nM | concentration (Kidney [22]): 19200 nM | Drug uptake (Liver [23]): 11.5 µM | Drug uptake (Liver [24]): 41.1 nmol | Drug uptake (Kidney [25]): 99.5 nmol | concentration (Plasma [26]): 500 nM | Drug uptake (Liver [27]): 80.4 nmol
SMILES: COc1cc(-c2[o+]c3cc(O)cc(O)c3cc2O[C@@H]2O[C@H](CO)[C@@H](O)[C@H](O)[C@H]2O)ccc1O

Drug uptake (Kidney [28]): 546 pmol | concentration (Liver [29]): 53 nM | concentration [30]: 1540 nM | Drug uptake [31]: 280 pmol | Activity [32]: 0.1% | Ratio [33]: 4.5 | concentration (Kidney [34]): 81 nM | Drug uptake (Liver [35]): 370 pmol | concentration (Plasma [36]): 6 nM | concentration (Plasma [37]): 10 nM | concentration (Plasma [38]): 28 nM | concentration (Kidney [39]): 227 nM | Drug uptake (Kidney [40]): 122 pmol
SMILES: COc1cc(-c2[o+]c3cc(O)cc(O)c3cc2O[C@@H]2O[C@H](CO)[C@@H](O)[C@H](O)[C@H]2O)cc(OC)c1O [OENIN]
